# Assay results from different studies.
# Compare with care: the assays were run in different laboratories.
SMILES,test,system,conditions,measurement,result
CCn1c2ccccc2c2cc(-n3nncc3-c3ccccc3)ccc21,,"female BALB/c mouse, plasma","intraperitoneal, 10 mg/kg, single dose",Vd/F,~0.4 L
Cn1cc(-c2ccc(S(=O)(=O)[C@@H]3C[C@@H](C(=O)NC4(C#N)CC4)N(C(=O)C4(C(F)(F)F)CC4)C3)c(C(F)(F)F)c2)cn1,,"human, plasma","oral, 100 mg, single dose, fasted, healthy volunteers",half-life,13.1 h
CC(C)(O)c1ccccc1-c1ccc2[nH]c(/C=C/c3ccc(C(F)(F)F)cc3)nc2c1,,"male human, plasma","oral, 5 mg, single dose, fasted, healthy volunteers",half-life,29.9 h
CC[C@H](C)[C@@H]1NC(=O)[C@@](C)(NC(=O)[C@H](CCCNC(=N)N)NC(=O)[C@H](CC(C)C)NC(=O)[C@@H](NC(=O)[C@H](CCC(N)=O)NC(=O)[C@H](CC(C)C)NC(C)=O)[C@@H](C)O)CCCC=CCCC[C@@](C)(C(=O)N[C@@H](CC(C)C)C(=O)N[C@@H](Cc2ccc3ccccc3c2)C(N)=O)NC(=O)[C@H](CCCNC(=N)N)NC(=O)[C@H](CCC(N)=O)NC1=O,,"male BALB/c mouse, plasma","intravenous, 15 mg/kg",Vd,0.0946 L/kg
CO[C@@H]1[C@H](OC(=O)N2CC(CCN3CCOCC3)C2)CC[C@]2(CO2)[C@H]1[C@@]1(C)O[C@@H]1CC=C(C)C,,"human, plasma","subcutaneous, 2.4 mg, single dose, healthy volunteers",half-life,0.69 h
CC[C@H](C)[C@H](NC(=O)[C@H](CCC(=O)O)NC(=O)[C@H](CO)NC(=O)[C@@H](NC(=O)[C@@H](N)CO)C(C)C)C(=O)N[C@@H](CCC(N)=O)C(=O)N[C@@H](CC(C)C)C(=O)N[C@@H](CCSC)C(=O)N[C@@H](Cc1cnc[nH]1)C(=O)N[C@@H](CC(N)=O)C(=O)N[C@@H](CC(C)C)C(=O)NCC(=O)N[C@@H](CCCCN)C(=O)N[C@@H](Cc1cnc[nH]1)C(=O)N[C@@H](CC(C)C)C(=O)N[C@@H](CC(N)=O)C(=O)N[C@@H](CO)C(=O)N[C@@H](CCSC)C(=O)N[C@@H](CCC(=O)O)C(=O)N[C@@H](CCCN=C(N)N)C(=O)N[C@H](C(=O)N[C@@H](CCC(=O)O)C(=O)N[C@@H](Cc1c[nH]c2ccccc12)C(=O)N[C@@H](CC(C)C)C(=O)N[C@@H](CCCN=C(N)N)C(=O)N[C@@H](CCCCN)C(=O)N[C@@H](CCCCN)C(=O)N[C@@H](CC(C)C)C(=O)N[C@@H](CCC(N)=O)C(=O)N[C@@H](CC(=O)O)C(=O)N[C@H](C(=O)N[C@@H](Cc1cnc[nH]1)C(=O)N[C@@H](CC(N)=O)C(=O)N[C@@H](Cc1ccccc1)C(=O)O)C(C)C)C(C)C,"chemical stability, HPLC",aqueous buffer,"0.5 mg/mL, 5 min, pH 6.5",compound remaining,100%
COCCOc1cnc2ccn([C@H](C)c3nnc4c(F)cc(-c5cnn(C)c5)cn34)c(=O)c2c1,,"human, plasma","oral, 25 mg, multiple doses, once daily, patients",half-life,6.3 h
COc1ccc([C@@H]2CN(C(=O)[C@@H](O)CO)C[C@@]2(C)[C@@H](C)O)cc1OC1CN(c2ccc(C)cn2)C1,,"human, plasma","oral, 30 mg, single dose, healthy volunteers",half-life,12.3 h
CCCCC(=O)OCOC(=O)C1CC(C)(C)N([O])C1(C)C (stereo not drawn),chemical stability,"bovine, serum",,half-life,0.817 h
CC(C)(C)c1ccc(O)c(CN(Cc2cc(C(C)(C)C)ccc2O)C2CCC(NC(N)=O)CC2)c1 (stereo not drawn),,"male C57BL/6 mouse, plasma","intraperitoneal, 10 mg/kg, single dose",Vd,3.7 L
CC(=O)N[C@@H](Cc1ccccc1)C(=O)N[C@@H](Cc1ccccc1)C(=O)N[C@@H](C)C(=O)N[C@@H](CC(C)C)C(=O)NCC(=O)N[C@@H](CC(C)C)C(=O)N[C@@H](C)C(=O)NCC(=O)N[C@@H](CC(=O)O)C(=O)N[C@@H](CC(=O)O)C(=O)O,chemical stability,"human, plasma","1 mM, pH 7.4",half-life,8.64 h
CC(C)n1cc(C#N)c2cc(-n3cc(C(=O)O)cn3)ccc21,,"human, plasma","oral, 25 mg, single dose, fasted, healthy volunteers",half-life,8.1 h
